CRFR2-BP ag: agonists of human CRF-binding protein/CRF-R2 receptor complex; actives 0.46% (n = 350,000); HEK293 CRF-R2/CRF-BP, calcium dye fluorescence (FLIPR); percent of saturating CRF peptide response; activation, % at 13.2 µM; AID 588473;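 active = activation of at least 50%, plus an integration ratio under a set limit after plate pattern correction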
TMEM16A act: mouse TMEM16A channel activation, primary screen; Q8BHY3; HEK293 TMEM16A/YFP-H148Q/I152L, iodide quench fluorescence; hits give low values; B-score at 10 µM; actives 0.3% (n = 340,000);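 active = fluorescence-ratio B-score plate-corrected deviation score at least 3 library SD below zero, with starting fluorescence score within 5 deviations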;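 also: channel opened by trigger with iodide after compound preincubation; score built on the fluorescence ratio of max minus min over baseline; more negative score means more quench and so TMEM16A activation or potentiation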
TAAR1 ag: agonists of human TAAR1 | Q96RJ0 | CHO RD-HGA16 TAAR1, Fluo-8 calcium fluorescence; vehicle wells 0%, saturating PEA agonist 100% | activation, % at 3 µM | actives 0.99% (n = 360,000);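 active = activation above the mean activation of all test compounds in the run plus 3 SD, cut at about 38% in these data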
Target sequence (Q96RJ0 whole entry, looked up): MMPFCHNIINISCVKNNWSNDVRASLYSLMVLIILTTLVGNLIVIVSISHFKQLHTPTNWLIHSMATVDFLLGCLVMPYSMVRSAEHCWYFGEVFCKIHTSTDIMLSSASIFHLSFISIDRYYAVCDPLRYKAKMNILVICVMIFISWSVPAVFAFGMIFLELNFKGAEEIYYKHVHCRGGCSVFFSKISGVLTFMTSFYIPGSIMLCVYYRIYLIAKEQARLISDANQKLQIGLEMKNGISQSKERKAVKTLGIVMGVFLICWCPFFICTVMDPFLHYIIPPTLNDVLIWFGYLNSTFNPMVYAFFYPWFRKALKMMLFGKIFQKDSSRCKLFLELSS
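Signal – calcium-sensitive Fluo-8 signal, excitation 470-495, emission 515-575 nm · System – RD-HGA16 (CHO) cells co-expressing Gα16 and hTAAR1 · Incubation – 17-24 h seeding, 75 min 37 °C dye, 30 min RT · Compound dosing – 3 µM single concentration · Repeats – no replicates (n 1)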
TAAR1 antagonist: antagonists of human TAAR1; AID 624466; actives 1.5% (n = 360,000); CHO RD-HGA16 TAAR1, Fluo-8 calcium fluorescence, antagonist; inhibition, % at 3 µM;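 active = inhibition above a per-plate cutoff, the mean inhibition of test compounds on that plate plus 3 SD, cut at about 49% in these data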
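Test system – hTAAR1-expressing CHO RD-HGA16 cells, Gα16-coupled · Also added – β-PEA at EC80 concentration, post-compound challenge · Compound – 3 µM, single point · Incubation – dye loading 75 min at 37 °C, then 30 min room temperature · Measured by – Fluo-8 intracellular calcium dye fluorescence, real-time kinetic reads · Benchmarks – vehicle and agonist controls · Replicates – singlicate, one well per test compound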
CRFR2-BP antag: blocks CRF-induced signaling of the CRF-BP/CRF-R2 complex | HEK293 CRF-R2/CRF-BP, CRF-induced calcium fluorescence | inhibition, % at 11.8 µM | actives 0.59% (n = 350,000) | AID 588475;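 active = inhibition of the ligand-induced calcium signal above about 50% at the single tested concentration, limit read from the data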
TMEM16A inh: blocks the mouse calcium-activated chloride channel TMEM16A; normalized B-score (activity score, 25-100; higher = stronger inhibition) at 10 µM; AID 588511; HEK293 TMEM16A/YFP iodide influx fluorescence, ionomycin; Q8BHY3; actives 1.2% (n = 310,000);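 active = ratio plate-corrected score three or more library SD toward inhibition, starting fluorescence score within five deviations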;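 also: score derived from kinetic fluorescence span divided by baseline fluorescence per well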
Of the large screens only hits and unclear results are named; the others gave an inactive call. Hits are enriched below; roughly 3.9% of the tested compounds scored in any of these assays.

COC(=O)Cc1c(C)c2ccc(O)c(CNCc3ccc(OC)c(OC)c3)c2oc1=O	none
CC(C)NC(=O)Nc1cccc2c1O[C@H](CN(C)C(=O)Nc1ccccc1)[C@@H](C)CN([C@H](C)CO)C2=O	none (no result: TMEM16A inh)
O=C(Oc1ccccc1F)c1ccc2c(=O)n3c(nc2c1)CCC3	CRFR2-BP antag 99
O=C(Nc1nnc(-c2ccccc2)o1)c1cc(Cl)sc1Cl	CRFR2-BP ag 187.8
CC(CCc1ccccn1)(CCc1ccccn1)C(=O)c1ccccc1	TAAR1 antagonist 53.5 (no result: TMEM16A inh)
CC(C)(C)c1ccc(OCc2ccc(C(=O)N3CCOCC3)o2)cc1	none
COc1ccc(-c2ccc(C(=O)Nc3ccc(NC(C)=O)cc3)c3occc23)c(C)c1	TAAR1 antagonist 51 (no result: CRFR2-BP ag, TMEM16A act, CRFR2-BP antag, TMEM16A inh)
Cc1cn(CC(=O)N2CCN(c3ccccn3)CC2)c(=O)[nH]c1=O	CRFR2-BP antag 95.6 (no result: TMEM16A act, TMEM16A inh)
O=C1N/C(=C/c2ccsc2)C(=O)N1c1ccccc1	TAAR1 ag 44
CC1(C)CC[C@]2(C(=O)n3ccnc3)CC[C@]3(C)[C@H](C(=O)C=C4[C@@]5(C)C=C(C#N)C(=O)C(C)(C)[C@@H]5CC[C@]43C)[C@@H]2C1	CRFR2-BP ag 122, TMEM16A act -15 (no result: TMEM16A inh)
C[C@H]1COC(=O)[C@H](Cc2ccc(F)cc2)C/C=C\C[C@H](CC(=O)NCCO)C(=O)N1	none (no result: TMEM16A inh)
CCCCc1c(-c2cccc(F)c2)ncn1CCc1ccccc1OC	none (no result: CRFR2-BP ag, TMEM16A act, CRFR2-BP antag, TMEM16A inh)
S=C(Nc1ccc2c(c1)OCCO2)Nc1ccc2c(c1)OCO2	none
COc1ccc(-c2ccc3oc(-c4ccc(OC)cc4)c(C#CCO)c3c2)cc1	none
CC1(C(=O)NS(=O)(=O)c2ccc(Cl)s2)CCN1C(=O)c1ccccc1CCc1ccccc1 (configuration not stated)	none (no result: CRFR2-BP ag, TMEM16A act, CRFR2-BP antag, TMEM16A inh)
COc1ccc(/C=C/C(=O)NC(=S)NNC(=O)c2cccnc2)cc1	none
CCOC(=O)CN(C)Cc1cn(C)nc1-c1ccc(Oc2ccccc2)cc1	none
COc1cccc(NC(=O)c2cccc(C(=O)Nc3cccc(OC)c3)c2)c1	none
CCOC(=O)c1cnc(-n2nc(C)cc2C)nc1NC1CCCCC1	TMEM16A inh 100
CC(C)Cc1ccc(CN2CCCC(NC(=O)c3cnc4ccccn4c3=O)C2)cc1 (configuration not stated)	TMEM16A inh 25
Clc1ccc(NN(Cc2ccncc2)c2ccc(Cl)cc2)cc1	CRFR2-BP ag 51 (no result: TMEM16A act, TMEM16A inh)
COc1cc(/C=N/O)ccc1Oc1cnccn1	none
COc1cc(-c2cc(NC=O)c3ncc(-c4ccccc4)n3c2)cc(OC)c1OC	TAAR1 antagonist 63 (no result: CRFR2-BP ag, TMEM16A act, CRFR2-BP antag, TMEM16A inh)
CC(=O)c1ccc(NC(=O)Nc2ccc(NS(=O)(=O)c3ccc(C)cc3)cc2)cc1	TAAR1 antagonist 56
O=[N+]([O-])c1ccc(N(c2ccccc2)c2ccccc2)cc1	CRFR2-BP ag 54
CCN(CC1CCCO1)C(=O)c1cc(COc2ccccc2SC)on1 (configuration not stated)	none
COc1ccccc1OCC(=O)Nc1cc(C)ccc1NC(=O)c1ccco1	none
COc1ccc(NC(=O)COC(=O)c2c3c(nc4ccccc24)CCCC3)cc1	none
CC(=O)C1=C(C)N(Cc2ccc(Cl)cc2)C(=S)NC1c1ccccc1 (configuration not stated)	none (no result: CRFR2-BP ag, TMEM16A act, CRFR2-BP antag, TMEM16A inh)
COCCNC(=O)C1CCCN(C(=O)c2ccc(F)c(C)c2)CC1 (configuration not stated)	none (no result: CRFR2-BP ag, TMEM16A act, CRFR2-BP antag, TMEM16A inh)
COc1ccc(C(CNC(=O)c2ccc(N3CCCC3=O)cc2)N(C)C)cc1 (configuration not stated)	TMEM16A inh 25
Cc1cc(C)cc(-n2c(C)cc(/C=C3\C(=N)N4N=C(CC(C)C)SC4=NC3=O)c2C)c1	CRFR2-BP ag 60
CCOc1cc(/C=N/NC(=O)c2cccc([N+](=O)[O-])c2)ccc1OS(=O)(=O)c1ccccc1	TAAR1 antagonist 52
Cc1cccc(C(=O)N(C(=O)c2cccc(C)c2)N(C)C)c1	none (no result: TMEM16A inh)
CCCCc1ccc(NC(=O)CSC2=NN3CCCC(=O)N=C3S2)cc1	none
COc1cccc(-c2cnc3c(NC(C)=O)cc(-c4cccc(NS(C)(=O)=O)c4)cn23)c1	TAAR1 antagonist 50.4 (no result: CRFR2-BP ag, TMEM16A act, CRFR2-BP antag, TMEM16A inh)
COc1ccc(C(C)=O)cc1CSc1nnnn1-c1ccc(O)cc1	none
Cc1ccc(NC(=S)NCC(C)CSc2ccc(Cl)cc2)cc1 (configuration not stated)	none
O=C(Nc1ccc(NC(=O)c2cccc([N+](=O)[O-])c2)cc1)c1cccc([N+](=O)[O-])c1	none
CN(Cc1nc2ccccc2c(=O)[nH]1)C(=O)c1ccccc1OCc1ccc(Cl)cc1	none (no result: TMEM16A inh)
Cc1[nH]c2ccccc2c1C(=O)C(=O)N1CCN(c2cccc(Cl)c2)CC1	TMEM16A act -52.8
CC(=O)c1ccc(NC(=O)c2ccc(C)c(S(=O)(=O)N3CCOCC3)c2)cc1	none
O=c1c2cc(Br)ccc2nc(-c2ccc([N+](=O)[O-])cc2)n1O	CRFR2-BP ag 101
COc1cccc(/C=C/C(=O)OCC(=O)N2c3ccccc3NC(=O)C2(C)C)c1	TAAR1 antagonist 56
O=C(CCc1nc2ccccc2c(=O)[nH]1)Nc1ccc(Cl)c(Cl)c1	none
O=C1NC(=S)S/C1=C\c1coc2ccccc2c1=O	none
Nn1c(SCC(=O)NC2CCCCCC2)nnc1-c1ccco1	none (no result: TMEM16A act, TMEM16A inh)
COc1ccc(-c2nn(-c3ccccc3)cc2/C=C(\C#N)S(=O)(=O)c2ccccc2)cc1OC	CRFR2-BP antag 66
Cn1c(CC(=O)Nc2ccc(Cl)c(Cl)c2)nnc1SCC(=O)N1CCN(c2ccccc2)CC1	none
COC(=O)c1ccc(OCc2cc(=O)n3ccsc3n2)cc1	none
